From PubChem
Apaf-1 inh – human Apaf-1 inhibition | AID 489030 | 0.71% of 330,000 active | reconstituted apoptosome caspase-3 activity, DEVD-Rh110 fluorescence | O14727 | inhibition, % at 20 µM; active means inhibition of at least 40% at 20 µM;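 further: plate controls were DMSO wells for no effect and DEVD-CHO caspase inhibitor wells for full effect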
Target sequence (O14727 whole entry, looked up): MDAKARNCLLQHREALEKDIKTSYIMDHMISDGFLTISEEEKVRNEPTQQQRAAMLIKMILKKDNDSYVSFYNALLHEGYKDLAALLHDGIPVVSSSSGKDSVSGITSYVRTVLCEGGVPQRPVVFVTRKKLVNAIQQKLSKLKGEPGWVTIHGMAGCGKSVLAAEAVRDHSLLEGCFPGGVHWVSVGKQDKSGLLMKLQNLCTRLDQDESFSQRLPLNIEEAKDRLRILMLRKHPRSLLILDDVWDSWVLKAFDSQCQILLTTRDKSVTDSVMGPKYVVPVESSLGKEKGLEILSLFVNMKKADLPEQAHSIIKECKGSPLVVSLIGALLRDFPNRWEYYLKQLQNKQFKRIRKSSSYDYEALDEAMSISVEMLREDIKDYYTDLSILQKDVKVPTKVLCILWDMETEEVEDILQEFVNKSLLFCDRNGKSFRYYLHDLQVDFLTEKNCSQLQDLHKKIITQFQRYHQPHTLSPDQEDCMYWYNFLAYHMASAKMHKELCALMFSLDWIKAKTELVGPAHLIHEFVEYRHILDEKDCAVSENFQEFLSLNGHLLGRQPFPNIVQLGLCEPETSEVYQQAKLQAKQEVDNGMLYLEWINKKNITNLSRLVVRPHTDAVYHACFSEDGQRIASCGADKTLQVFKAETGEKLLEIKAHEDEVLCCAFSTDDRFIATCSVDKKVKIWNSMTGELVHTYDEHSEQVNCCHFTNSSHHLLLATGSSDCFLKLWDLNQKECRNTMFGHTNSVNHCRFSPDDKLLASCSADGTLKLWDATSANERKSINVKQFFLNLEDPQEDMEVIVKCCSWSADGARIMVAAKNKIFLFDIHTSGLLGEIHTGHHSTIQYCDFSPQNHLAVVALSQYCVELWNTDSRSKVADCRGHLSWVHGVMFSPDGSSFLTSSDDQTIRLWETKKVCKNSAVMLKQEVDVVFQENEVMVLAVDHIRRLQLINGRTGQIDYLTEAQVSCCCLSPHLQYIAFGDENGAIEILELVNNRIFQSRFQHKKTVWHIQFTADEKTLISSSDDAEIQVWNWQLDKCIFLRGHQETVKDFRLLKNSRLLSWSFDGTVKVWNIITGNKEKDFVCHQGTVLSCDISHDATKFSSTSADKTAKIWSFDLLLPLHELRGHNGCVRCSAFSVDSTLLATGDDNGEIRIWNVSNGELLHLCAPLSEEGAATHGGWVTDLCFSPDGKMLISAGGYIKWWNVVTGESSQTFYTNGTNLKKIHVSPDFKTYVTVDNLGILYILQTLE
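Medium: Hepes buffer, pH 7.5 / System: biochemical Apaf-1 apoptosome reconstitution / Measured by: Rh110 fluorescence, excitation 480 nm, emission 540 nm / Times: compound with Apaf-1, dATP, procaspase-3 30 min, then 50 min reaction, room temperature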
TCR-CD3 inh – human TCR-CD3 binding inhibition; TAMRA-labeled TCR probe fluorescence, biochemical; inhibition, % at 9.4 µM; 0.37% of 360,000 active;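 further: recombinant mutant TCR 2C K166C tagged with TAMRA read by polarization; 0% = receptor in buffer alone and 100% = receptor with positive control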
PAD4 FP inh – PAD4 (human) enzyme inhibition | Q9UM07 | recombinant PAD4, RCA probe fluorescence polarization | inhibition, % at 6.36 µM | 0.41% of 330,000 active | AID 485272;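 active means percent inhibition above a cutoff equal to the mean of all tested compounds plus 3 SD, cut at about 15% in these data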;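 further: 0% = PAD4 with RCA probe and DMSO and 100% = probe without PAD4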
TDP2 absorb – TDP2 (human) inhibition, absorbance primary screen; 0.34% of 370,000 active; O95551; recombinant TDP2, T5PNP hydrolysis, p-nitrophenol absorbance 415 nm; inhibition, % at 12.8 µM;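 active means inhibition above the mean of all tested compounds plus 3 SD, set per campaign, cut at about 25% in these data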;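 further: 0% = DMSO with enzyme and 100% = buffer with substrate but no TDP2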
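test system = human TDP2 enzyme | input = TDP2 enzyme at 120 nM final | medium = 50 mM Tris-HCl pH 7.5 with Mg2+, KCl, DTT, BSA | also added = T5PNP substrate, 5 mM | times = 2 h at 37 °C | technique = epi absorbance | benchmarks = high control without enzyme, low control DMSO plus TDP2 | replication = each compound tested once, singlicate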
GSTO1 inh – GSTO1 inhibition, counter-screen for RBBP9 inhibitors. P78417. 1.1% of 300,000 active. AID 1974. recombinant GSTO1, activity-based probe fluorescence polarization. inhibition, % at 5.96 µM;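 active means inhibition above the campaign mean inhibition plus 3 SD, cut at about 35% in these data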;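 further: 0% = GSTO1-1 with DMSO and 100% = wells lacking GSTO1-1 enzyme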
SIAE inh – human SIAE inhibition, primary screen | Q9HAT2 | SIAE FP-Rh probe binding, fluorescence polarization | inhibition, % at 9.66 µM | 0.69% of 370,000 active | AID 1053197;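 active means inhibition above a cutoff: mean of compounds within the control limits plus 3 SD of those, cut at about 17% in these data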;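 further: 0% = plate median of compound wells and 100% = probe without SIAE protein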
GSTO1 confirm – confirmation of human GSTO1 inhibitors; inhibition, % at 5.96 µM; recombinant GSTO1, probe fluorescence polarization; AID 2176; 54% of 2,400 active; shares compounds with GSTO1 inh;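 active means inhibition above the primary screen's cutoff, its mean inhibition plus 3 SD, cut at about 35% in these data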;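 further: loss of polarization as inhibitors block binding of rhodamine sulfonate ester activity probe; 0% = GSTO1 with DMSO and 100% = wells lacking GSTO1 enzyme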
PAD4 FP conf – confirmation of human PAD4 inhibitors | shares compounds with PAD4 FP inh | recombinant PAD4, RCA probe fluorescence polarization | inhibition, % at 6.36 µM | 28% of 1,200 active | AID 488796;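 active means mean inhibition across replicates above the hit cutoff set by the earlier primary screen, cut at about 15% in these data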;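 further: inhibitors block active-site labeling by the probe so polarization falls; 0% = PAD4 with probe and DMSO and 100% = probe without PAD4 enzyme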
Apaf-1 inh conf – confirmation of Apaf-1 inhibitors. shares compounds with Apaf-1 inh. reconstituted apoptosome, caspase-3 DEVD-Rh110 fluorescence. inhibition, % at 20 µM. 25% of 1,800 active. AID 504614;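 active means mean inhibition of at least 40% at 20 µM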;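 further: plate controls were DMSO wells for no effect and DEVD-CHO caspase inhibitor control wells for full effect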
Rh110 interf inh – counter-screen for Apaf-1 inhibitors: fluorescence interference; AID 504615; activation (fluorescence interference), % at 20 µM; Rh110 fluorescence interference, quenched caspase reaction; 1,800 tested, under 10 active; shares compounds with Apaf-1 inh;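 active means signal rise of 40% or more at 20 µM, treated as a fluorescence artifact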
Fluor interf inh – shows fluorescence interference in the Apaf-1 inhibitor assay format | fluorescence interference counterscreen, Apaf-1 assay format | shares compounds with Apaf-1 inh | 460 tested, under 10 active | AID 588538 | IC50, µM; call rule not given here
BSA TAMRA ctr – interferes with TAMRA-BSA probe, flagging TCR-CD3 hits; TAMRA-labeled BSA probe fluorescence counterscreen; shares compounds with TCR-CD3 inh; AID 652035; inhibition, % at 9.4 µM; 10% of 1,200 active; in the data active means inhibition above about 23%;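 further: 0% = buffer low control and 100% = reference high control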
TCR-CD3 conf – confirmation of human TCR-CD3 interaction inhibitors | TAMRA-labeled TCR probe fluorescence binding assay | 48% of 1,200 active | inhibition, % at 9.4 µM | shares compounds with TCR-CD3 inh | AID 652036
TDP2 confirm – confirmation of human TDP2 inhibitors; shares compounds with TDP2 absorb; recombinant human TDP2, absorbance read-out; inhibition, % at 12.8 µM; 22% of 1,100 active; in the data active means inhibition above about 25%;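 further: 0% = vehicle with enzyme and 100% = no enzyme buffer only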
SIAE confirm – confirmation of human SIAE inhibitors; 13% of 2,300 active; shares compounds with SIAE inh; SIAE FP-Rh activity-based probe, fluorescence polarization; inhibition, % at 9.66 µM;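 active means mean inhibition of the replicates above the hit cutoff set in the primary screen, cut at about 17% in these data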;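 further: 0% = SIAE with DMSO and probe and 100% = probe without SIAE; inhibitors lower polarization as more probe stays unbound to SIAE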
Numbers without * were called inactive; · = no result shown; + = active, no number. Rows were chosen to be rich in hits. Some 2.4% of all compounds tested hit in one or more screens of this group. Unless noted, no stated cut-off is given here; in the data, active means inhibition above about 19%; inactive means the rest.

SMILES | Apaf-1 inh | TCR-CD3 inh | PAD4 FP inh | TDP2 absorb | GSTO1 inh | SIAE inh | GSTO1 confirm | SIAE confirm | others
Oc1ccc(/C=N/N(c2ccccc2)c2ccccc2)c(O)c1O | 31.9 | 10.2 | -7.0 | 0.7 | 50.8* | 20.3* | 5.1 | -30.4
Oc1ccc(NCc2ccccc2OCc2ccccc2F)cc1 | 92.1* | 11.3 | 2.9 | 16.2 | 73.7* | 34.5* | 9.5 | 10.5 | Apaf-1 inh conf=30.0;Rh110 interf inh=10.2
Cc1cc2nc3ccc(N(C)C)cc3nc2cc1N | 89.5* | 93.0* | 29.3* | -2.1 | 47.4* | 29.7* | 41.5* | 31.8* | PAD4 FP conf=31.1*;Apaf-1 inh conf=62.7*;Rh110 interf inh=5.3;Fluor interf inh=>100;BSA TAMRA ctr=48.3*;TCR-CD3 conf=72.3*
COc1ccc(S(=O)(=O)Nc2cc(SCC(=O)O)c(O)c3ccccc23)cc1 | 85.5* | 5.0 | 35.1* | 43.3* | 81.2* | 16.2 | 53.8* | · | PAD4 FP conf=-6.7;Apaf-1 inh conf=41.0*;Rh110 interf inh=5.0;Fluor interf inh=>100;TDP2 confirm=50.1*
CCNc1ccc2noc3c2c1C(=O)c1ccccc1-3 | 8.2 | 126.1* | 112.3* | 10.9 | 93.9* | 97.8* | 75.9* | 91.4* | PAD4 FP conf=101.6*;BSA TAMRA ctr=+;TCR-CD3 conf=186.6*
C/C(Nc1ccc(Cl)cc1)=C(/C#N)C(N)=O | -10.3 | -3.9 | -5.2 | 5.7 | 4.0 | -2.0 | · | ·
Cc1ccc(C(=O)C[n+]2ccccc2C)cc1[N+](=O)[O-] | -7.4 | -0.5 | 4.5 | -2.5 | 6.6 | 8.8 | · | ·
CCCCc1nc2cc(C(=O)N(C)C(C)c3ccccn3)ccc2o1 (stereo not drawn) | 2.7 | 7.6 | · | 7.8 | · | -0.2 | · | ·
CCCC(=Nc1ccc(N)cc1)C1=C(O)C(C(=O)OC)C(C)(C)CC1=O (stereo not drawn) | 67.0* | 66.7* | 67.4* | 52.6* | 88.2* | 35.2* | 7.7 | 10.2 | PAD4 FP conf=0.5;Apaf-1 inh conf=-0.8;Rh110 interf inh=-5.6;BSA TAMRA ctr=8.3;TCR-CD3 conf=8.0;TDP2 confirm=11.7
Cc1oc2c(c1C(=O)c1ccccc1)C(=O)C(=O)c1ccccc1-2 | 91.4* | -5.8 | 74.0* | 38.5* | 85.0* | 3.4 | 91.1* | · | TDP2 confirm=54.7*
COc1ccccc1/C=C1/C(=O)N(c2ccccc2)N=C1C | 92.5* | -4.9 | 47.8* | 80.2* | 45.8* | 6.9 | 12.6 | · | PAD4 FP conf=-1.1;Apaf-1 inh conf=21.2;Rh110 interf inh=7.0;TDP2 confirm=13.8
CN=c1scc(C)n1/N=C/c1ccc(O)c(O)c1O | 19.3 | 52.7* | 6.8 | 5.6 | 73.8* | 18.7* | 10.0 | 0.4 | BSA TAMRA ctr=-16.1;TCR-CD3 conf=64.9*
CCNc1ccccc1CP(=O)(c1ccccc1)c1ccccc1O (stereo not drawn) | 86.5* | 51.2* | 11.2 | -10.8 | 87.3* | 34.5* | 4.5 | 11.5 | Apaf-1 inh conf=12.3;Rh110 interf inh=-0.7;BSA TAMRA ctr=3.8;TCR-CD3 conf=5.2
Cc1ccc(NC2=CC(=O)C(=O)c3ccccc32)cc1 | 86.9* | 2.6 | 39.1* | 69.7* | 77.1* | 8.7 | 72.9* | · | TDP2 confirm=38.5*
COc1cc(CNc2ccc(O)cc2)cc(Br)c1OCc1ccccc1 | 20.2 | 21.5* | 9.6 | 36.2* | 52.6* | 25.5* | 0.6 | 5.0 | TDP2 confirm=-4.6
Cc1ccc(-c2nc(SCC(=O)NCC3CCCO3)c(-c3ccc(Cl)cc3)[nH]2)cc1 (stereo not drawn) | 7.6 | 1.5 | -0.6 | 9.0 | 0.3 | 0.4 | · | ·
CN1CCN(CCC(=O)N/N=C/c2cc([N+](=O)[O-])ccc2O)CC1 | -3.0 | -11.6 | 2.3 | -10.0 | -0.6 | -8.1 | · | ·
Cc1ccc(NC(=O)CCCn2c(=O)[nH]c3ccsc3c2=O)cc1 | -6.1 | · | 1.4 | · | 4.0 | · | · | ·
COc1ccc(Br)cc1CNc1ccc(O)cc1 | 94.8* | 30.6* | 28.3* | 6.4 | 85.9* | 31.6* | 6.3 | 11.0 | PAD4 FP conf=1.7;Apaf-1 inh conf=19.2;Rh110 interf inh=5.4;BSA TAMRA ctr=-0.4;TCR-CD3 conf=3.0
COCCN=c1scc(-c2ccco2)n1/N=C/c1ccc(O)c(O)c1O | 19.2 | 25.8* | -2.1 | 1.8 | 69.0* | 28.3* | 21.6 | -3.6 | BSA TAMRA ctr=-28.2;TCR-CD3 conf=23.8*
NS(=O)(=O)c1ccc(NCc2cnc3ccccc3n2)cc1 | · | 5.4 | · | 4.5 | · | 4.2 | · | ·
NC(=S)Nc1cc2ccccc2c2ccccc12 | 12.6 | 1.4 | 3.7 | -4.7 | 4.7 | 12.4 | · | ·
Nc1cccc(N2C(=O)c3cccc4c(N)ccc(c34)C2=O)c1 | -1.7 | 13.8 | 7.3 | -5.3 | 5.1 | 5.4 | · | ·
CCCCN1C(=N)N([C@@H](C)CN2CCC[C@H]2CN2C(N)=NC[C@@H]2Cc2ccccc2)C[C@H]1[C@H](C)CC | 21.1 | 2.9 | 4.0 | -4.5 | · | 5.7 | · | ·
COc1ccc(OC)c(Nc2cc3ccccc3c(=O)[nH]2)c1 | 96.8* | -5.0 | 39.3* | 67.7* | 70.7* | 10.4 | 5.8 | · | PAD4 FP conf=-1.1;Apaf-1 inh conf=94.4*;Rh110 interf inh=5.1;Fluor interf inh=>100;TDP2 confirm=60.7*
O=c1[nH][nH]c(-c2ccccc2O)c1C(C[N+](=O)[O-])c1ccccc1 (stereo not drawn) | 7.3 | 2.8 | -8.1 | 9.6 | 28.9 | 6.0 | · | ·
Cn1nc([N+](=O)[O-])c(C(C#N)c2ccccn2)c(Cl)c1=O (stereo not drawn) | -6.3 | 4.1 | 4.5 | -5.4 | 8.3 | 8.6 | · | ·
O=c1[nH]c(Nc2ccccc2)cc2ccccc12 | 96.1* | -4.1 | 65.0* | 68.9* | 80.2* | -1.3 | 47.1* | · | PAD4 FP conf=17.5*;Apaf-1 inh conf=93.8*;Rh110 interf inh=-1.0;Fluor interf inh=>100;TDP2 confirm=66.4*
CN(C)CCCNc1ncnc2oc(-c3ccccc3)c(-c3ccccc3)c12 | 11.3 | -6.8 | -3.3 | -6.8 | 7.0 | -3.2 | · | ·
Cc1[nH]n(-c2ccccc2)c(=O)c1C(c1ccc(C(=O)O)cc1)c1c(C)[nH]n(-c2ccccc2)c1=O | 70.6* | 0.9 | 72.9* | 99.2* | 60.5* | 3.2 | 17.5 | · | PAD4 FP conf=13.4;Apaf-1 inh conf=22.1;Rh110 interf inh=5.7;TDP2 confirm=25.3*
